The subject of data set [1] is Rattus norvegicus. In words: Analgesic activity in Wistar rat model of acetic-acid-induced writhing assessed as inhibition of writhing numbers at 5 to 10 mg/kg, ip preincubated for 30 mins followed by acetic acid induction and measured for 30 mins relative to control. It counts as functional. More on the design: scale not given: the % may be the effect or the level left. An outline of the steps: (§1)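 Male Wistar rats (250-300 g) in groups of 5. Writhing (abdominal contraction, trunk twisting, hind-leg extension) was induced by intraperitoneal acetic acid, and writhes were counted. Test doses were 5 and 10 mg/kg, with a vehicle control and indomethacin 10 mg/kg as reference. Data are mean±SEM (n=5), analysed by one-way ANOVA with Tukey's test (p<.05 vs control).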
(Writhing tests count abdominal constrictions after an irritant is injected.)

Data set [2] relates to Rattus norvegicus. In words: Anti-inflammatory activity in Wistar rat assessed as inhibition of carrageenan-induced paw edema at 10 mg/kg, ip preincubated for 1 hr followed by carrageenan challenge and measured for 6 hrs. It counts as functional, organism-based. The method, boiled down:
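Carrageenan-induced paw inflammation in male Wistar rats (250-300 g), three groups of 5 animals. Data are mean±SEM (n=5), analysed by one-way ANOVA with Tukey's multiple range test (p<.05 vs control).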
(The carrageenan paw model is a standard test of acute inflammation.)

Data set [3] deals with Rattus norvegicus. In words: Analgesic activity in Wistar rat model of formalin-induced hyperalgesia assessed as reduction in number of formalin-evoked paw flinching during inflammatory phase at 10 mg/kg preincubated for 30 mins followed by formalin treatment and measured after 15 to 30 mins relative to control. It counts as functional. The method, boiled down: (§2)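 Formalin paw test in male Wistar rats (250-300 g), 5 per group. Flinching was counted separately in the neurogenic and inflammatory phases. Modulator studies used pre-treatment with substance P, L-NAME or L-arginine (NO precursor) in three groups each. Data are mean±SEM (n=5), analysed by one-way ANOVA with Tukey's test (p<.05 vs control).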

The subject of data set [4] is Rattus norvegicus. In words: Analgesic activity in Wistar rat model of formalin-induced hyperalgesia assessed as reduction in number of formalin-evoked paw flinching during neurogenic phase at 10 mg/kg preincubated for 30 mins followed by formalin treatment and measured during first 5 mins post formalin injection relative to control. It counts as functional. An outline of the steps: as §2

For data set [5], the target named is Prostaglandin G/H synthase 1 (Homo sapiens, UniProt P23219). As to the kind of experiment: Inhibition of COX-1 in human whole blood assessed as reduction in calcium ionophore A23187-stimulated thromboxane B2 production by measuring thromboxane B2 level at 1 uM preincubated for 60 mins followed by calcium ionophore A23187 stimulation and measured after 30 mins by ELISA (reference value: 1.4 ng/mL). The format is tissue-based. The note with it: 0.5 h. The method, boiled down:
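Human whole blood stimulated with calcium ionophore to drive COX-1, with thromboxane B2 formation measured. The test concentration was 1 μM, and indomethacin 1 μM served as reference.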
On the technique in general: An ELISA detects its analyte on a solid surface through an enzyme-linked reagent.

The subject of data set [6] is Rattus norvegicus. In words: Analgesic activity in Wistar rat model of acetic-acid-induced writhing assessed as inhibition of writhing numbers at 10 mg/kg, ip preincubated for 30 mins followed by acetic acid induction and measured for 30 mins. It counts as functional, organism-based. An outline of the steps:
as §1

In data set [7] the target is T1, Prostaglandin G/H synthase 1 (Ovis aries, UniProt P05979).
T1 sequence (P05979 whole entry): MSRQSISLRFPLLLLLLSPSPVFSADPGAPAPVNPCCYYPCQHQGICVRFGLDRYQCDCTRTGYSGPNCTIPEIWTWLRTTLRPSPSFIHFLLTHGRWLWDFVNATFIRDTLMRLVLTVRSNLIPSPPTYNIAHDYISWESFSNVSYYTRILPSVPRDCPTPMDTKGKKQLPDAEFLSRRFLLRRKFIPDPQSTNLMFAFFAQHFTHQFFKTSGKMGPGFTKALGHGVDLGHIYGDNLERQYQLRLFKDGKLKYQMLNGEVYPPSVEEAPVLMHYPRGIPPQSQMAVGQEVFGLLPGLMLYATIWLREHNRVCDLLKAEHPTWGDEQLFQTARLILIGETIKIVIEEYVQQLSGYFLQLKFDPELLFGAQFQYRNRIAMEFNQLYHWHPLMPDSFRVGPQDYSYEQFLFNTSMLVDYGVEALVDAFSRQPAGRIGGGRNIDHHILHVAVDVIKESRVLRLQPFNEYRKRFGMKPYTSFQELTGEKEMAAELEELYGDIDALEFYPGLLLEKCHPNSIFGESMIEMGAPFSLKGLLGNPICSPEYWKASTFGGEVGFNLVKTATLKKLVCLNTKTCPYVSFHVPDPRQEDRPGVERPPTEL
As to the kind of experiment: Inhibition of ovine COX-1 assessed as reduction in prostaglandin production preincubated for 10 mins followed by arachidonic acid addition and measured after 2 mins by EIA method.

Substrate in data set [8]: COC(=O)CNC(=O)[C@H](C)NC(=O)[C@@H]1CCCN1C(=O)CNC(=O)[C@H](C)N
As to the kind of experiment: (§3) Substrate activity at COX-2 (unknown origin) in pH 7.5 HEPES buffer assessed as enzyme-mediated test compound metabolism by measuring Km by LC-MS analysis. The format is ADME, Homo sapiens.

Substrate in data set [9]: CCCCC/C=C\C/C=C\C/C=C\C/C=C\CCCC(=O)O
The data set is described as §3. It counts as ADME, Homo sapiens.

The source made the active and inactive calls. No cut-off for these calls is given here. Peptide text beside a SMILES is read from it. * marks the point of attachment. Cbz = O=C(OCc1ccccc1)*

For orientation: IC50 means the concentration needed to halve the response being measured. As usually defined, the Km is the substrate concentration at which the rate is half of its maximum. The kcat is the number of substrate molecules converted per active site and unit of time at saturation. The term kcat/Km denotes the turnover number divided by the Michaelis constant.

Chain of Prostaglandin G/H synthase 1 (Homo sapiens, UniProt P23219) (P23219 whole entry): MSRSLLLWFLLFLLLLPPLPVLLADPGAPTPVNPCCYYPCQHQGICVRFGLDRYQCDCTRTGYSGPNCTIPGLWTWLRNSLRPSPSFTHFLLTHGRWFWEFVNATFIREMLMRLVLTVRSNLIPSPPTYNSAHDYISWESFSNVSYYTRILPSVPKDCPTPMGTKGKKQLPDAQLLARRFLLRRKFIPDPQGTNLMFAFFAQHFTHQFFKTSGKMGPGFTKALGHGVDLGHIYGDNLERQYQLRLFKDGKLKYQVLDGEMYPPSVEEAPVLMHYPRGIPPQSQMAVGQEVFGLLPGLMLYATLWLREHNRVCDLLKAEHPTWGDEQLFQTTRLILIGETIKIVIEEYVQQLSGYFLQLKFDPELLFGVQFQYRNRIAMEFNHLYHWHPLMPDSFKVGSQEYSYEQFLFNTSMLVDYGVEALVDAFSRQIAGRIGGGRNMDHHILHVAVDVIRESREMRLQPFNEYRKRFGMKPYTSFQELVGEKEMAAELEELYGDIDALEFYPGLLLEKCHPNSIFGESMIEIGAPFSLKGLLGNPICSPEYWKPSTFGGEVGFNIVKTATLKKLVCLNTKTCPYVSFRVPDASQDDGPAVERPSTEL

As to `COC(=O)CNC(=O)[C@H](C)NC(=O)[C@@H]1CCCN1C(=O)CNC(=O)[C@H](C)NC(=O)OCc1ccccc1` (Cbz-AGPAG-OMe), the Activity in [1] is reported as 80%.

Turning to `COc1ccc2c(c1)c(CC(=O)O)c(C)n2C(=O)c1ccc(Cl)cc1` [INDOMETHACIN], the result in data set [2], in data set [3] and in data set [6] was Active. For the same molecule, the result in [4] was inactive. In addition, the Activity in [5] was determined as 0.7 ng/mL.

Regarding `COC(=O)[C@H](Cc1ccccc1)NC(=O)[C@@H]1CCCN1C(=O)CNC(=O)[C@H](CCSC)NC(=O)OCc1ccccc1` (Cbz-MGPF-OMe), the IC50 in data set [7] is 500 nM. Besides, in data set [1], the result was Active.

B1: Prostaglandin G/H synthase 2 (Homo sapiens) (protein)
chain: MLARALLLCAVLALSHTANPCCSHPCQNRGVCMSVGFDQYKCDCTRTGFYGENCSTPEFLTRIKLFLKPTPNTVHYILTHFKGFWNVVNNIPFLRNAIMSYVLTSRSHLIDSPPTYNADYGYKSWEAFSNLSYYTRALPPVPDDCPTPLGVKGKKQLPDSNEIVEKLLLRRKFIPDPQGSNMMFAFFAQHFTHQFFKTDHKRGPAFTNGLGHGVDLNHIYGETLARQRKLRLFKDGKMKYQIIDGEMYPPTVKDTQAEMIYPPQVPEHLRFAVGQEVFGLVPGLMMYATIWLREHNRVCDVLKQEHPEWGDEQLFQTSRLILIGETIKIVIEDYVQHLSGYHFKLKFDPELLFNKQFQYQNRIAAEFNTLYHWHPLLPDTFQIHDQKYNYQQFIYNNSILLEHGITQFVESFTRQIAGRVAGGRNVPPAVQKVSQASIDQSRQMKYQSFNEYRKRFMLKPYESFEELTGEKEMSAELEALYGDIDAVELYPALLVEKPRPDAIFGETMVEVGAPFSLKGLMGNVICSPAYWKPSTFGGEVGFQIINTASIQSLICNNVKGCPFTSFSVPDPELIKTVTINASSSRSGLDDINPTVLLKERSTEL
With B1, in [8], the Km was 21 µM, the kcat amounted to 13.2 s⁻¹ and the kcat/Km was found to be 630000 M⁻¹ s⁻¹. Further, in data set [9], the Km was found to be 210 µM, the kcat stood at 200 s⁻¹ and the kcat/Km came to 950000 M⁻¹ s⁻¹.

The values are drawn from ChEMBL document CHEMBL4364282, “Engineered Substrate for Cyclooxygenase-2: A Pentapeptide Isoconformational to Arachidonic Acid for Managing Inflammation” (J Med Chem, 2019).
